Results reported in ChEMBL document CHEMBL4152266, “Insight into structural requirements for selective and/or dual CXCR3 and CXCR4 allosteric modulators” (Eur J Med Chem, 2018).
Activity calls are given as the source filed them. The calls are words filed in the database; no cut-off is given here.

Key:
[1] = biological target: T1, C-X-C chemokine receptor type 3 (Homo sapiens) (UniProt P49682); assay: Negative allosteric modulation of PK1-tagged CXCR3 (unknown origin) expressed in HEK293T cells co-expressing beta-arrestin/beta-Gal enzyme chimera assessed as inhibition of CXCL11-induced beta-arrestin recruitment at 10 uM after 4 hrs by chemiluminescence based beta-galactosidase reporter gene assay relative to control; format: functional, cell-based
T1 sequence (whole entry): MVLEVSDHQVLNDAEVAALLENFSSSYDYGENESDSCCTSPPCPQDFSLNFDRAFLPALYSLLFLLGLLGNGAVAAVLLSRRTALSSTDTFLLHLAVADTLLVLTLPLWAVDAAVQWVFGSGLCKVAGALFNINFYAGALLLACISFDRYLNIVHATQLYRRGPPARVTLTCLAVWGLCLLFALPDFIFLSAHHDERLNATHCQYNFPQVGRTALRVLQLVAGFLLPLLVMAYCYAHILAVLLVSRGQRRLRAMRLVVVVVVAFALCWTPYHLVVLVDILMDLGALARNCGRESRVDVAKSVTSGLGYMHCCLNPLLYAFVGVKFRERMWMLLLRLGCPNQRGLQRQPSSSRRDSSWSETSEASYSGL
Procedure, shortened: (§1)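 PathHunter β-arrestin 2 recruitment at CXCR3 by β-gal fragment complementation, chemiluminescent read-out, compounds at 10 µM. Inhibition mode is scaled between CXCL11 50 nM (100%) and (±)-NBI-74330 10 µM (full inhibition). Agonism tested without chemokine. Mean ± S.E.M., three experiments in triplicate.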

[2] = biological target: T1, C-X-C chemokine receptor type 3 (Homo sapiens); assay: Agonist activity at PK1-tagged CXCR3 (unknown origin) expressed in HEK293T cells co-expressing beta-arrestin/beta-Gal enzyme chimera assessed as beta-arrestin recruitment at 10 uM after 4 hrs by chemiluminescence based beta-galactosidase reporter gene assay; format: functional, cell-based; procedure, shortened: as §1
[3] = biological target: T1, C-X-C chemokine receptor type 3 (Homo sapiens); assay: Agonist activity at CXCR3 (unknown origin) expressed in HEK293T cells assessed as inhibition of forskolin-mediated cAMP accumulation at 10 uM after 20 mins by BRET assay; format: functional, cell-based
[4] = biological target: T1, C-X-C chemokine receptor type 3 (Homo sapiens); assay: Negative allosteric modulation of CXCR3 in human PBMC assessed as inhibition of CXCL11-induced migration at 150 uM preincubated for 1 hr followed by CXCL11 addition measured after 3 hrs by flow cytometry based transwell assay relative to control; format: functional, cell-based
Procedure, shortened: (§2)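 Human PBMCs, CXCR3 expression confirmed by flow cytometry, pre-treated with compound (30 or 150 µM) then allowed to migrate toward CXCL11 in a transwell. Cells in the lower chamber counted by flow cytometry (60 s counts). Mean ± SD of four independent experiments; unpaired t test.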

[5] = biological target: T1, C-X-C chemokine receptor type 3 (Homo sapiens); assay: Positive allosteric modulation of PK1-tagged CXCR3 (unknown origin) expressed in HEK293T cells co-expressing beta-arrestin/beta-Gal enzyme chimera assessed as increase in CXCL11-induced beta-arrestin recruitment at 10 uM after 4 hrs by chemiluminescence based beta-galactosidase reporter gene assay; format: functional, cell-based; procedure, shortened: as §1
[6] = biological target: T1, C-X-C chemokine receptor type 3 (Homo sapiens); assay: Negative allosteric modulation of CXCR3 in human PBMC assessed as inhibition of CXCL11-induced migration at 30 uM preincubated for 1 hr followed by CXCL11 addition measured after 3 hrs by flow cytometry based transwell assay relative to control; format: functional, cell-based; procedure, shortened: as §2
[7] = biological target: T2, C-X-C chemokine receptor type 4 (Homo sapiens, UniProt P61073); assay: Agonist activity at CXCR4 (unknown origin) expressed in HEK293T cells assessed as inhibition of forskolin-mediated cAMP accumulation at 10 uM after 20 mins by BRET assay; format: functional, cell-based
T2 sequence (P61073 whole entry): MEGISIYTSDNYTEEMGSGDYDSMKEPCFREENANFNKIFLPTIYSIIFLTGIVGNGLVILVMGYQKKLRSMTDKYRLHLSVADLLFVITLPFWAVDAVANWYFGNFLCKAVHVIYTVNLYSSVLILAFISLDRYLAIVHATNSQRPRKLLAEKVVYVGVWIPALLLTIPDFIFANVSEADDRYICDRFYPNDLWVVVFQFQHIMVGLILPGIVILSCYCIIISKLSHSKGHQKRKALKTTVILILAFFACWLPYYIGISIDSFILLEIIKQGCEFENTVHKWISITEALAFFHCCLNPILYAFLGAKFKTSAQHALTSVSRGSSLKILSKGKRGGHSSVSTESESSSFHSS
Procedure, shortened: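 Agonism screen in BRET-based cAMP assay, compounds at 10 µM applied without chemokine. For CXCR4, CXCL12 at 20 nM serves as positive control. Mean of three experiments, each in triplicate.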

[8] = biological target: T1, C-X-C chemokine receptor type 3 (Homo sapiens); assay: Negative allosteric modulation of CXCR3 (unknown origin) expressed in HEK293T cells assessed as inhibition of CXCL11-induced reduction in forskolin-mediated cAMP accumulation at 10 uM after 20 mins by BRET assay relative to control; format: functional, cell-based
Procedure, shortened: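 CXCR3 antagonism in whole-cell BRET cAMP assay, compounds at 10 µM. NetBRET signal expressed as percent, scaled between CXCL11 50 nM (100%) and cRAMX3 10 µM (0%). Mean ± S.E.M. of three experiments in triplicate.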

[9] = biological target: T2, C-X-C chemokine receptor type 4; assay: Negative allosteric modulation of CXCR4 (unknown origin) expressed in HEK293T cells assessed as inhibition of CXCL12-induced reduction in forskolin-mediated cAMP accumulation after 20 mins by BRET assay; format: functional, cell-based
Procedure, shortened: (§3)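 Dose-response in CXCR4 BRET cAMP assay with CXCL12 at 20 nM, IT1t as reference. Analysis uses ternary complex allosteric model; where signal-to-noise was poor, nonlinear regression with Hill slope fixed at 1 gave approximate pEC50. Three experiments in triplicate.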

[10] = biological target: T2, C-X-C chemokine receptor type 4; assay: Agonist activity at CXCR4 (unknown origin) expressed in HEK293T cells assessed as inhibition of forskolin-mediated cAMP accumulation after 20 mins by BRET assay; format: functional, cell-based; procedure, shortened: as §3
[11] = biological target: T2, C-X-C chemokine receptor type 4; assay: Positive allosteric modulation of CXCR4 (unknown origin) expressed in HEK293T cells assessed as increase in CXCL12-induced reduction in forskolin-mediated cAMP accumulation at 10 uM after 20 mins by BRET assay relative to control; format: functional, cell-based; design: scale not given: the % may be the effect or the level left
[12] = biological target: T2, C-X-C chemokine receptor type 4; assay: Negative allosteric modulation of CXCR4 (unknown origin) expressed in HEK293T cells assessed as inhibition of CXCL12-induced reduction in forskolin-mediated cAMP accumulation at 10 uM after 20 mins by BRET assay relative to control; format: functional, cell-based
Procedure, shortened: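 CXCR4 antagonism in BRET cAMP assay, compounds at 10 µM. NetBRET expressed as percent, scaled between CXCL12 20 nM (100%) and IT1t 10 µM (0%). Mean ± S.E.M. of three experiments in triplicate.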

[13] = biological target: T2, C-X-C chemokine receptor type 4; assay: Negative allosteric modulation of CXCR4 in human CD4+ T cells assessed as inhibition of CXCL12-induced migration at 150 uM preincubated for 1 hr followed by CXCL12 addition measured after 3 hrs by flow cytometry based transwell assay relative to control; format: functional, cell-based
Procedure, shortened: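 Isolated human CD4+ T cells, CXCR4 expression checked by flow cytometry, pre-treated with compound at 150 µM, then transwell migration toward CXCL12. Migrated cells in the lower chamber counted by flow cytometry over 60 s. Mean ± SD of four independent experiments; unpaired t test.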

[14] = biological target: T2, C-X-C chemokine receptor type 4; assay: Negative allosteric modulation of CXCR4 (unknown origin) expressed in HEK293 cell membranes assessed as inhibition of CXCL12-induced [35S]GTPgammaS binding preincubated for 30 mins followed by [35S]GTPgammaS addition measured after 30 mins; format: functional
[15] = biological target: T1, C-X-C chemokine receptor type 3 (Homo sapiens); assay: Negative allosteric modulation of CXCR3 (unknown origin) expressed in HEK293 cell membranes assessed as inhibition of CXCL11-induced [35S]GTPgammaS binding preincubated for 30 mins followed by [35S]GTPgammaS addition measured after 30 mins; format: functional
[16] = biological target: T1, C-X-C chemokine receptor type 3 (Homo sapiens); assay: Negative allosteric modulation of CXCR3 (unknown origin) expressed in HEK293T cells assessed as inhibition of CXCL11-induced reduction in forskolin-mediated cAMP accumulation after 20 mins by BRET assay; format: functional, cell-based
Procedure, shortened: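 CXCR3 dose-response in BRET cAMP assay against CXCL11 at 50 nM, cRAMX3 as reference. Data fitted with a ternary complex allosteric model to give pKB and cooperativity α. Mean ± S.E.M., three experiments in triplicate.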

| Compound | inhibition [1] | Activity [2] | inhibition [3] | Activity [5] | inhibition [8] | pKb [9] | inhibition [12] | also measured |
| --- | --- | --- | --- | --- | --- | --- | --- | --- |
| O=C(c1ccc(-n2cccn2)nc1)N1CCC(N(Cc2ccccc2)Cc2ccc(F)c(F)c2)CC1 | ≥ 20% | inactive | inactive |  |  |  |  |  |
| O=C(c1ccc(-n2cccn2)nc1)N1CCC(NCc2ccccc2)CC1 |  | inactive | inactive | inactive |  |  |  | EC50 [10]: 5.89 µM; Activity [11]: Active; inhibition [7]: Active |
| O=C(NC1CCN(Cc2ccc(F)c(F)c2)CC1)c1ccc(-n2cccn2)nc1 |  | inactive | inactive |  | > 50% |  |  | inhibition [4]: > 20%; inhibition [6]: > 10% |
| CCN(CCCNC(=O)c1ccc(-n2cccn2)nc1)c1ccccc1 |  |  |  |  | inactive |  | inactive | pKb [14]: 8.72; pKb [15]: 8.82 |
| O=C(c1ccc(-n2cccn2)nc1)N1CCC(N(Cc2ccccc2)Cc2ccccc2)CC1 | ≥ 20% | inactive | inactive |  |  |  |  |  |
| CCOc1ccc(-n2c(C(C)N(Cc3cccnc3)C(=O)Cc3ccc(F)c(C(F)(F)F)c3)nc3ncccc3c2=O)cc1 (racemic) | 100% |  |  |  |  |  |  |  |
| O=C(c1ccc(-n2cccn2)nc1)N1CCN(Cc2ccc(Cl)cc2)CC1 | inactive |  |  |  | > 60% |  |  | inhibition [4]: > 20%; pKb [16]: 6.35; inhibition [6]: > 10% |
| O=C(NCCCN(CCc1ccccc1)c1ccccc1)c1ccc(-n2cccn2)nc1 |  |  |  | inactive |  | 6.13 | > 50% | inhibition [13]: > 80% |
| CC1(C)CN2C(CS/C(=N\C3CCCCC3)NC3CCCCC3)=CSC2=N1 |  |  |  |  |  | 8.54 |  | Activity [11]: 100% |
| O=C(NCCCN(Cc1ccccc1)c1ccccc1)c1ccc(-n2cccn2)nc1 |  |  |  | inactive |  | 6.04 | > 50% | inhibition [13]: > 80% |
| COc1ccc(CN(Cc2ccccc2)C2CCN(C(=O)c3ccc(-n4cccn4)nc3)CC2)cc1 | ≥ 20% | inactive | inactive | inactive |  | 5.83 | > 50% | inhibition [13]: 100% |
| O=C(NCCCNc1ccc(Cl)cc1)c1ccc(-n2cccn2)nc1 |  |  |  | inactive |  | 4.64 |  | inhibition [7]: Active |

Second part, led by results:

| inhibition [1] | Activity [2] | inhibition [3] | Activity [5] | inhibition [8] | pKb [9] | inhibition [12] | Compound | also measured |
| --- | --- | --- | --- | --- | --- | --- | --- | --- |
|  | inactive | inactive | inactive | > 50% | 5.6 |  | O=C(NC1CCN(Cc2ccc(Cl)cc2)CC1)c1ccc(-n2cccn2)nc1 | inhibition [4]: 80%; inhibition [6]: 80%; inhibition [7]: Active |
|  |  |  | inactive |  | 6.5 | > 50% | O=C(c1ccc(-n2cccn2)nc1)N1CCN(Cc2ccc(Cl)c(Cl)c2)CC1 | inhibition [13]: > 80% |
| ≥ 20% | inactive | inactive |  |  |  |  | O=C(c1ccc(-n2cccn2)nc1)N1CCC(N(Cc2ccccc2)Cc2ccc(Cl)cc2)CC1 |  |
|  | inactive | inactive |  | > 50% |  |  | O=C(c1ccc(-n2cccn2)nc1)N1CCC(N(Cc2ccccc2)Cc2ccc(Cl)c(Cl)c2)CC1 | inhibition [4]: > 20%; inhibition [6]: > 10% |
|  |  |  |  | 100% |  |  | CCOc1ccc(-n2c(C(C)N(CC3CCN(C)CC3)C(=O)Cc3ccc(F)c(C(F)(F)F)c3)nc3ncccc3c2=O)cc1 (stereo not given) | pKb [16]: 7.33 |
|  |  |  | inactive | > 60% | 6.09 | > 50% | COc1ccc(CN2CCN(C(=O)c3ccc(-n4cccn4)nc3)CC2)cc1 | inhibition [4]: > 20%; pKb [16]: 6.15; inhibition [6]: > 10%; inhibition [13]: > 80% |
|  |  |  | inactive |  |  |  | O=C(NCCCNc1ccccc1)c1ccc(-n2cccn2)nc1 | EC50 [10]: 9.55 µM; inhibition [7]: Active |
